Screening results: PubChem, The Scripps Research Institute Molecular Screening Center
The list is not random: actives were taken first. Their share in the collection is about 2.2%.
CHRM1 agonist: agonists of human M1 muscarinic receptor | P11229 | CHO-K1 hM1, Fluo-8 calcium fluorescence, agonist mode; 0% DMSO, 100% acetylcholine EC100 | activation, % at 3 µM | actives 0.33% (n = 360,000);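 active = activation above the run's mean compound activation plus 3 SD, cut at about 16% in these data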;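 note: peak over basal fluorescence ratio within a 140 s kinetic read after compound addition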
Target sequence (P11229 whole entry, looked up): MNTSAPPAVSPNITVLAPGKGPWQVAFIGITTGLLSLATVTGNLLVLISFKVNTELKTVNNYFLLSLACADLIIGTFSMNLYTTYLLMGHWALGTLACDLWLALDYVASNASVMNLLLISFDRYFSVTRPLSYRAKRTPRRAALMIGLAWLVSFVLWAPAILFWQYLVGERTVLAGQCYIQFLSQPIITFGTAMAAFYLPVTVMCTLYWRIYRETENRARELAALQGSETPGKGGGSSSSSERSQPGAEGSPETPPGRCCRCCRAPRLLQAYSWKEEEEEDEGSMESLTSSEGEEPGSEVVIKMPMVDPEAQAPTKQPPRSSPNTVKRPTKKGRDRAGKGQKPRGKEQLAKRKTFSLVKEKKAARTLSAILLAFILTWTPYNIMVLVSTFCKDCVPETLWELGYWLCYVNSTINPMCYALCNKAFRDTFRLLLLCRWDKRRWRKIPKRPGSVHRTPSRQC
CHRM5 agonist: agonists of human muscarinic M5 receptor (CHRM5). CHO-K1 hM5 cells, Fluo-8 calcium fluorescence; 0% DMSO wells, 100% maximal acetylcholine response. AID 624037. P08912. actives 0.19% (n = 360,000). activation, % at 3 µM;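 active = activation above the run's mean over test compounds plus 3 SD, cut at about 23% in these data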;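 note: signal is peak over basal fluorescence ratio across the kinetic read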
CHRM5 PAM: positive allosteric modulators of human muscarinic M5 receptor; activation, % at 3 µM; actives 0.3% (n = 360,000); CHO-K1 hM5, Fluo-8 calcium, ACh EC20 PAM; 0% = ACh EC20, 100% = ACh EC100; AID 624038;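 active = activation above the run cutoff, the mean activation of all test compounds plus 3 SD, cut at about 18% in these data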
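system = human M5 receptor in CHO-K1 cells | compound = one concentration, 3 µM final (nominal) | schedule = Post-acetylcholine fluorescence recording 140 s | signal = Fluo-8 calcium dye fluorescence, kinetic read | benchmarks = low control EC20 acetylcholine (0%), high control EC100 acetylcholine (100%) | repeats = singlicate, one well per test compound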
CHRM1 antagonist: blocks human M1 muscarinic receptor | CHO-K1 hM1, Fluo-8 calcium fluorescence, ACh EC80 antagonist | inhibition, % at 3 µM | actives 1.3% (n = 360,000) | AID 588852;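 active = percent inhibition above its own plate's cutoff, namely the mean of that plate's compound wells plus 3 SD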;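 note: peak over basal fluorescence ratio during 140 s after agonist addition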
M5 antag: CHRM5 antagonism in calcium assay; P08912; CHO-hM5 cells, Fluo-8 calcium fluorescence, ACh EC80; inhibition, % at 3 µM; actives 0.59% (n = 360,000); AID 624040;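 active = inhibition above a per-plate cutoff, the mean of that plate's test compounds plus 3 SD, cut at about 27% in these data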
M1 PAM: potentiates human M1 receptor response to acetylcholine. P11229. CHO-K1 hM1, Fluo-8 calcium fluorescence, ACh EC20; 0% = ACh EC20, 100% = maximal ACh. activation, % at 3 µM. actives 0.088% (n = 360,000); in the data active = activation above about 19%, passing the limit was not always enough
Each line names hits and unclear results; the compound was inactive in the other large screens.

COCCCNC(=O)C[C@@H]1C[C@@]2(C(=O)OC)CC(C)(C)CC=C2N(Cc2ccccc2)C1=O	none (no result: CHRM1 agonist, CHRM1 antagonist, M1 PAM)
CC(C)C[C@H]1CNC(=S)N1CC1CCN(CCC23CC4CC(CC(C4)C2)C3)CC1	CHRM1 antagonist 88, M5 antag 49
CC(=O)Nc1ccc(C(=O)OCCCOC(=O)c2ccc(NC(C)=O)cc2)cc1	none
CC[C@H](C)[C@H]1CNC(=S)N1CC1CCN(CCC(C)(C)C)CC1	none
COc1ccc(C(=O)NC(=S)NNC(=O)c2c(-c3ccccc3)noc2C)cc1OC	none
O=C(/C=C/c1ccccc1)N1c2ccccc2Sc2ccc(C(F)(F)F)cc21	none
O=C(N/N=C/c1ccc(F)cc1)c1cc(-c2ccccn2)nc2ccccc12	none
C[C@@]12CCC3[C@@](CC[C@@H]4[C@](C)(C(=O)O)CCC[C@@]34C)(C[C@H]1O)C2 (some centres not stated)	none
O=C(CN1CCCC(O)C1)N1c2ccccc2Sc2ccc(C(F)(F)F)cc21 (configuration not stated)	CHRM1 antagonist 98.9, M5 antag 40.6
Cc1ccc(-c2cccc(CN3CCN(C4CCN(C(C)C)CC4)C(CCO)C3)c2)o1 (configuration not stated)	CHRM1 antagonist 31
N=c1ccn(Cc2cccc(F)c2)cc1	CHRM1 antagonist 42
COc1cccc(NC(=O)c2ccc(CN3CCN(c4ccccc4)CC3)cc2)c1	CHRM1 antagonist 20
Cn1c(=O)c(NCCO)c2c3c(cccc31)C(=O)c1ccccc1-2	CHRM1 agonist 70, CHRM5 agonist 32
CCc1ccc(NC(=O)C2CCN(S(=O)(=O)c3ccc4c(c3)NC(=O)CO4)CC2)cc1	none
COc1ccc(Nc2ncnc3sccc23)cc1	none
Cc1ccc(C)c(NC(=O)C2CCN(S(=O)(=O)c3ccc4c(c3)NC(=O)CO4)CC2)c1	CHRM1 antagonist 36
COc1ccc2c(c1)cc(C(=O)N[C@@H](CCSC)C(=O)N1CCC(C(=O)O)CC1)n2C	none
Cn1ccnc1C1CCCCN1C(=O)c1cc(COc2ccc(F)cc2F)on1 (configuration not stated)	none
O=C1C(=O)N(CCCN2CCOCC2)C(c2ccc(Cl)cc2)/C1=C(/O)c1ccc(F)cc1 (configuration not stated)	none
CCN1CCN(C(CNS(=O)(=O)c2ccc(F)cc2)c2cccnc2)CC1 (configuration not stated)	none
Cc1cc(C)cc(C(=O)NC(CC(N)=O)c2ccc(NCCN3CCCC3)c([N+](=O)[O-])c2)c1 (configuration not stated)	none
O=C(NCc1ccncc1)C(=O)C1C(=O)Nc2ccccc21 (configuration not stated)	none
COc1ccc(C(=O)/C=C2\C(=O)Nc3ccc(Br)cc32)cc1	CHRM1 agonist 19
CN1CCN(CC(=O)N2c3ccccc3Sc3ccccc32)CC1	CHRM1 antagonist 99.9, M5 antag 64.5
CN(CC(O)COC(c1ccccc1)c1ccccc1)C1CCCCC1 (configuration not stated)	CHRM1 antagonist 29.6
CN1CCN(C(=O)OCCOCCOC(=O)N2CCN(C)CC2)CC1	none
CCc1ccc2c(c1)Sc1ccccc1CC2N1CCN(C)CC1 (configuration not stated)	CHRM1 antagonist 53
O=C(c1cc(COc2ccc3ncccc3c2)on1)N1CCCCCC1	M5 antag 27
COc1ccc(NC(=O)c2cccs2)cc1C(=O)N1CCN(c2ccccc2)CC1	none
C=CCn1c(SCC(=O)Nc2ccc(OC)cc2)nnc1-c1cnccn1	none
CC1(C)C(C=C(Cl)Cl)C1C(=O)N1CCN(Cc2ccccc2)CC1 (configuration not stated)	CHRM1 antagonist 41.8
CC(=O)Oc1ccc2c(c1)Oc1cc(OC(C)=O)ccc1C21OC(=O)c2ccccc21	CHRM1 agonist 974, CHRM5 agonist active, CHRM1 antagonist 102, M5 antag 102
CCOc1ccccc1NC(=O)COC(=O)Cc1ccc(-c2ccccc2)cc1	none
O=C(c1ccc2c(c1)OCO2)C1CCCN(C2CCN(CCc3ccccc3)CC2)C1 (configuration not stated)	CHRM1 antagonist 74
CC(NC(=O)C12CC3CC(CC(C3)C1)C2)C(=O)NN=Cc1ccc([N+](=O)[O-])o1 (configuration not stated)	CHRM1 antagonist 102.0
Brc1ccc(C2=CC(c3cccs3)n3ncnc3N2)cc1 (configuration not stated)	CHRM1 agonist 27.8, CHRM5 agonist 26.5
CCC(c1nnnn1-c1ccc2c(c1)OCCO2)N1CCN(C/C=C/c2ccccc2)CC1 (configuration not stated)	none
CC1=C(c2ccccc2)SC2=NCCN21	none
Cc1ccc(/C=C/C(=O)NCCCN2CCN(CCCNC(=O)/C=C/c3ccc(C)cc3)CC2)cc1	none
CC(C)(C)n1nc2c(c1NC(=O)c1ccc(S(=O)(=O)N3CCCCC3)cc1)CS(=O)C2 (configuration not stated)	CHRM5 PAM 31.5
CCCNC(=O)C1(C)CCCN(CCC(=O)c2ccccc2)C1 (configuration not stated)	none
COc1cc(NC(=S)N2CCN(C/C=C/c3ccccc3)CC2)cc(OC)c1	none
CN1CCN(C=Nc2nc3ccccc3nc2N2CCCC2)CC1	CHRM1 antagonist 34.2
CC(C)Oc1cccc(C(=O)C2CCCN(Cc3cnn(C(C)C)c3)C2)c1 (configuration not stated)	none
CCN=C(Nc1cccc(F)c1)SC1CC(=O)N(c2ccc(OC)cc2)C1=O (configuration not stated)	none
NC(=O)c1ccsc1NC(=O)COC(=O)Cc1cccc2ccccc12	CHRM1 antagonist 40, M5 antag 55
Oc1ccccc1N1CCN(CC(O)COC2CCCc3ccccc32)CC1 (configuration not stated)	CHRM1 antagonist 39
O=S(=O)(c1ccc2c(c1)C(O)c1ccccc1CC2)C(F)(F)F (configuration not stated)	CHRM1 antagonist 30
COc1ccc(CS(=O)(=O)/C(Cl)=C(/Cl)C(=O)Nc2ccc(OC)nc2)cc1	none
CCNC(=S)NNC(=S)NCc1ccccc1	none
Cc1cc2c3c([nH]c2cc1S(=O)(=O)NCc1ccc(CN2CCCCCC2)o1)CC(C)(C)CC3=O	CHRM1 antagonist 52
CCC(=O)N1CCN(c2ccc(NC(=O)COc3cccc(C)c3C)cc2)CC1	none
CN(C)CCOC(c1ccc(Cl)cc1)c1ccccn1 (configuration not stated)	none
